ChEMBL document CHEMBL3232922, “Discovery and SAR of 6-alkyl-2,4-diaminopyrimidines as histamine H₄ receptor antagonists” (J Med Chem, 2014)
Activity calls are given as the source filed them. No cut-off for these calls is given here.

What was measured:
[1] = test system: Mus musculus; experiment: Antiinflammatory activity against po dosed collagen-induced arthritis mouse model assessed as inhibition of clinical score; type: functional, organism-based
In short: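 Mouse collagen-induced arthritis model. Compound was given orally in 20% hydroxypropyl-β-cyclodextran, with eight mice per group.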

[2] = Antagonist activity at monkey histamine H4 receptor; parameters: species or system Macaca mulatta
[3] = Fraction unbound in human plasma; type: ADME, cell-free
[4] = Tmax in Sprague-Dawley rat at 50 mg/kg, po; type: ADME, organism-based; parameters: dose 50 mg/kg, route oral; conditions: in vivo
[5] = Volume of distribution at steady state in beagle dog at 2 mg/kg, iv; type: ADME, organism-based, Canis lupus familiaris; parameters: dose 2 mg/kg, route intravenous; conditions: in vivo, read-out: Vdss
[6] = Oral bioavailability in Sprague-Dawley rat at 200 mg/kg; type: ADME, organism-based; conditions: in vivo
[7] = Binding affinity to monkey histamine H4 receptor; parameters: species or system Macaca mulatta
[8] = Cmax in Balb/c mouse at 20 mg/kg, po; type: ADME, organism-based; parameters: dose 20 mg/kg, route oral; conditions: in vivo
[9] = Tmax in Sprague-Dawley rat at 200 mg/kg, po; type: ADME, organism-based; parameters: dose 200 mg/kg, route oral; conditions: in vivo
[10] = Cmax in beagle dog at 10 mg/kg, po; type: ADME, organism-based, Canis lupus familiaris; parameters: dose 10 mg/kg, route oral; conditions: in vivo
[11] = Half life in Balb/c mouse at 2 mg/kg, iv; type: ADME, organism-based; parameters: dose 2 mg/kg, route intravenous; conditions: in vivo
[12] = Cmax in Sprague-Dawley rat at 200 mg/kg, po; type: ADME, organism-based; parameters: dose 200 mg/kg, route oral; conditions: in vivo
[13] = Volume of distribution at steady state in Balb/c mouse at 2 mg/kg, iv; type: ADME, organism-based; parameters: dose 2 mg/kg, route intravenous; conditions: in vivo, read-out: Vdss
[14] = Tmax in Balb/c mouse at 5 mg/kg, po; type: ADME, organism-based; parameters: dose 5 mg/kg, route oral; conditions: in vivo
[15] = Half life in beagle dog at 2 mg/kg, iv; type: ADME, organism-based, Canis lupus familiaris; parameters: dose 2 mg/kg, route intravenous; conditions: in vivo
[16] = test system: Salmonella typhimurium; experiment: Genotoxicity in Salmonella typhimurium by Ames test; type: toxicity, organism-based; conditions: salmonella enterica subsp. enterica serovar typhimurium
[17] = Half life in rat at 10 mg/kg, po; type: ADME, organism-based; parameters: dose 10 mg/kg, route oral; conditions: in vivo
[18] = test system: Mus musculus; experiment: Antiinflammatory activity in po dosed Balb/c mouse assessed as inhibition of LPS-induced TNF-alpha release at plasma concentration of 5.7 nM administered 30 mins prior to LPS challenge measured after 2 hrs by ELISA; type: functional, organism-based
[19] = biological target: Histamine H3 receptor (Homo sapiens, UniProt Q9Y5N1); experiment: Displacement of [3H]N-alpha-methylhistamine from human recombinant histamine H3 receptor expressed in SK-N-MC cells after 45 mins by competition binding analysis; type: cell-based
Chain of Histamine H3 receptor (Q9Y5N1 whole entry): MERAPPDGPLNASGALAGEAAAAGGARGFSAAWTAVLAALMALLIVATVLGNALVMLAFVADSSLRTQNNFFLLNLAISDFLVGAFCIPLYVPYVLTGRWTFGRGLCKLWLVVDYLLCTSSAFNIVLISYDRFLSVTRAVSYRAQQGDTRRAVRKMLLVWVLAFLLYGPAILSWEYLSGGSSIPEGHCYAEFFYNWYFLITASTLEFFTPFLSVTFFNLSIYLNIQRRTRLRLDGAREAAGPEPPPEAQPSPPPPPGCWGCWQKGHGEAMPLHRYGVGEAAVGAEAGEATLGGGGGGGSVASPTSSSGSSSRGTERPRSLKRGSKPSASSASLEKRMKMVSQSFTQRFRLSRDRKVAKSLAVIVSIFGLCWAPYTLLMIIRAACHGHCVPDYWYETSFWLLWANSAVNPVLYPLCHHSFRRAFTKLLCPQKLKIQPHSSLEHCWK

[20] = biological target: Histamine H4 receptor (Homo sapiens, UniProt Q9H3N8); experiment: Agonist activity at human H4 receptor
[21] = Tmax in Sprague-Dawley rat at 500 mg/kg, po; type: ADME, organism-based; parameters: dose 500 mg/kg, route oral; conditions: in vivo
[22] = Cmax in Balb/c mouse at 5 mg/kg, po; type: ADME, organism-based; parameters: dose 5 mg/kg, route oral; conditions: in vivo
[23] = Half life in Sprague-Dawley rat at 500 mg/kg, po; type: ADME, organism-based; parameters: dose 500 mg/kg, route oral; conditions: in vivo
[24] = AUC in Sprague-Dawley rat at 500 mg/kg, po; type: ADME, organism-based; parameters: dose 500 mg/kg, route oral; conditions: plasma
[25] = Fraction unbound in mouse plasma; type: ADME, cell-free
[26] = Tmax in Balb/c mouse at 20 mg/kg, po; type: ADME, organism-based; parameters: dose 20 mg/kg, route oral; conditions: in vivo

pA2 [2]: 7.5 | fraction unbound [3]: 0.81 | Tmax [4]: 2 h | Vd [5]: 19.9 L/kg | bioavailability [6]: 51% | Ki [7]: 0.025 µM | Cmax [8]: 5.03 µM | Tmax [9]: 8 h | Cmax [10]: 3.9 µM | half-life [11]: 7.8 h | Cmax [12]: 4.91 µM | Vd [13]: 31 L/kg | Tmax [14]: 2 h | half-life [15]: 10.2 h | half-life [17]: 7.5 h | Ki [19]: 1.04 µM | EC50 [20]: > 10 µM | Tmax [21]: 8 h | Cmax [22]: 0.79 µM | half-life [23]: 12 h | AUC [24]: 184 µM·h | fraction unbound [25]: 0.76 | Tmax [26]: 0.5 h
SMILES: CC(C)c1cc(N2CC[C@@H](N)C2)nc(N)n1 [JNJ-39758979]
inhibition [1]: Dose-dependent effect | Activity [16]: Non-toxic | inhibition [18]: Active
